The target of data set [1] is T1, WD repeat-containing protein 5 (Homo sapiens, UniProt P61964).
In data set [2] the target is T1, WD repeat-containing protein 5. The data set can be described thus: Binding affinity to WDR5 (unknown origin) assessed as inhibition of WDR5-MLL1 protein-protein interaction by TR-FRET assay. (In TR-FRET formats the signal depends on donor and acceptor labels being close together.)
For another data set, the species on record is Homo sapiens. The data set can be described thus: Inhibition of human MLL1/WDR5/RBBP5/ASH2L/DPY30 complex assessed as reduction in histone methyl-transferase activity using H3-peptide as substrate.
Data set [3] is described as follows: Apparent permeability from apical to basolateral side in MDCK cells. Conditions: dog. It counts as ADME, cell-based, Canis lupus familiaris.
Data set [4] in a line: Protein binding in plasma (unknown origin) assessed as unbound fraction. It counts as ADME, cell-free.
A short description of data set [5]: Apparent permeability from basolateral to apical side in MDCK cells. It counts as ADME, cell-based, Canis lupus familiaris. Conditions: dog.
Data set [6] is described as follows: Solubility of the compound. It counts as physicochemical. Put shortly: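 Kinetic solubility, measured by an outside contract lab using a standard commercial assay format.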
Data set [7] addresses T1, WD repeat-containing protein 5. The data set can be described thus: Binding affinity to N-terminal FLAG-tagged human full-length WDR5 expressed in HEK293T cells harboring human C-terminal HA-tagged c-MYC assessed as disruption of WDR5-RBBP5 protein-protein interaction at 50 uM by SDS-PAGE based immunoblot assay. It counts as cell-based. A digest of the protocol: (§1)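 HEK293 cells expressing FLAG-WDR5 and c-MYC-HA were kept in DMEM with 10% FBS, hygromycin B 50 μg/mL and puromycin 100 ng/mL. Lysates in Tris pH 8.0/NaCl/EDTA/1% Triton buffer were treated with compound at 50 μM or 6.25–50 μM. α-FLAG magnetic M2 beads, 2 h at 4 °C, then SDS-PAGE and α-RBBP5 immunoblot. Quantified against vehicle; at least two independent repeats.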
For orientation: In western blotting, separated proteins are transferred to a membrane and probed.

For data set [8] the target is unchanged. Put plainly: Binding affinity to N-terminal FLAG-tagged human full-length WDR5 expressed in HEK293T cells harboring human C-terminal HA-tagged c-MYC assessed as disruption of WDR5-c-MYC protein-protein interaction at 50 uM by SDS-PAGE based immunoblot assay. Format: cell-based.
For data set [9] the target is unchanged. Put plainly: Binding affinity to N-terminal FLAG-tagged human full-length WDR5 […] assessed as change in melting temperature at 10 uM by differential scanning fluorimetry. Put shortly:
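Thermal shift (differential scanning fluorimetry) on WDR5, with compounds at 10 μM. Samples were run in triplicate, and ΔTm is the average melting-temperature shift read by fluorescence.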
In general terms: Differential scanning fluorimetry follows unfolding on heating by fluorescence.

Data set [10] has the same target. The data set can be described thus: Binding affinity to N-terminal FLAG-tagged human full-length WDR5 expressed in HEK293T cells harboring human C-terminal HA-tagged c-MYC assessed as disruption of WDR5-RBBP5 protein-protein interaction by SDS-PAGE based immunoblot assay. It counts as cell-based. Put shortly:
as §1

For data set [11] the target is unchanged. The data set can be described thus: Binding affinity to N-terminal FLAG-tagged human full-length WDR5 expressed in HEK293T cells harboring human C-terminal HA-tagged c-MYC assessed as disruption of WDR5-c-MYC protein-protein interaction by SDS-PAGE based immunoblot assay. Format: cell-based.

SMILES strings stand for the structures. Active and inactive are the calls of the source. The calls are words filed in the database; no cut-off is given here.

Usually Kd stands for the constant that tells how readily two partners part at equilibrium. The low end stands for a tighter complex, the high end for a looser complex. As usually defined, the Papp is a coefficient for how fast a substance crosses the barrier. One may read the solubility as the concentration that dissolves in the medium under given conditions. Read a low solubility as little dissolved substance. The term ΔTm denotes the shift of the melting midpoint relative to a reference.

In the case of `O=C(O)c1cc(OC(F)(F)F)cc(NS(=O)(=O)c2cc(Br)cc(Cl)c2O)c1O`, the Kd in data set [1] stood at 51 nM. Further, in [2], the inhibition result is “inactive”.

On to `CNC(=O)c1c(O)c(NS(=O)(=O)c2cc(Br)ccc2O)cc(C2CC2)c1F`, for which the inhibition entry in the data set filed under Homo sapiens was “Active”. Also, the Papp in [3] was 12.9 ×10⁻⁶ cm/s; in data set [5], 3.4 ×10⁻⁶ cm/s. Binding in [1] was put at a Kd of 1420 nM. The Fu in data set [4] was < 0.0002%. In data set [6], the solubility is > 100 µM.

For `CNC(=O)c1cc(C2(C#N)CCCCC2)cc(NS(=O)(=O)c2cc(Br)ccc2O)c1O`, the affinity in data set [1], expressed as Kd, was 779 nM. The inhibition entry in data set [2] is “inactive”.

`CNC(=O)c1cc(Cl)cc(NS(=O)(=O)c2cc(Br)ccc2O)c1O`: the inhibition entry in the data set filed under Homo sapiens is “Active”. Besides, the result in [7] and in data set [8] was Active. Moreover, the figures for the Papp in data set [3] and in data set [5] were 16.7 ×10⁻⁶ cm/s and 14.1 ×10⁻⁶ cm/s, respectively. For the same molecule, the Kd in [1] was 746 nM. Further, in data set [4], the Fu was < 0.0004%. Moreover, the solubility in [6] was > 100 µM.

As for `O=C(O)c1cc(NS(=O)(=O)c2cc(Br)cc(Cl)c2O)cc(S(F)(F)(F)(F)F)c1`, in the data set listed under Homo sapiens, the inhibition entry was “Active”. The molecule further returned a Kd in data set [1] of 29 nM. Further, the inhibition result in [2] is “inactive”.

As to `N#CC1(c2cc(NS(=O)(=O)c3cc(Br)ccc3O)c(O)c(C(=O)O)c2)CCC1`, the outcome in [7] and in [8] was Active. Moreover, the Kd in data set [1] amounted to 67 nM. Further, the ΔTm in [9] is 3.9 °C.

For `N#CC1(c2cc(NS(=O)(=O)c3cc(Br)ccc3O)cc(C(=O)O)c2)CCC1`, in data set [1], binding was characterised by a dissociation constant (Kd) of 229 nM. Also, the inhibition result in data set [2] was “inactive”.

Molecule `N#CC1(c2ccc(O)c(NS(=O)(=O)c3cc(Br)ccc3O)c2)CC1` had a Kd in data set [1] of 852 nM. Moreover, the inhibition result in data set [2] is “inactive”.

As for `N#CC1(c2cc(NS(=O)(=O)c3cc(Br)cc(Cl)c3O)c(O)c(C(=O)O)c2)CCCCC1`, the outcome in data set [7] and in [8] was Active. Moreover, the Kd in data set [1] came to 38 nM. The thermal shift (ΔTm) in [9] was found to be 6.38 °C.

`O=C(O)c1cc(C2CC2)cc(NS(=O)(=O)c2cc(Br)ccc2O)c1O`: the result in [7] and in data set [8] was Active. The molecule also showed a Kd in data set [1] of 184 nM. Moreover, in data set [2], the inhibition entry is “inactive”.

As for `N#CC1(c2cc(NS(=O)(=O)c3cc(Br)cc(Cl)c3O)c(O)c(C(=O)O)c2)CCC1`, the inhibition result in the data set filed under Homo sapiens is “Active”. Also, the result in data set [7] and in data set [8] was Active. Also, the Papp in data set [3] is on record as 0.33 ×10⁻⁶ cm/s. Besides, the equilibrium dissociation constant (Kd) in [1] is 30 nM. Besides, in data set [4], the Fu is reported as < 0.0003%. In addition, the inhibition entry in data set [2] is “inactive”. Moreover, the Activity result in data set [10] and in [11] was “Dose-dependent effect” each time. Besides, the solubility in data set [6] is > 100 µM. For the same molecule, the ΔTm in [9] came to 6.68 °C.

On to `CNC(=O)c1cc(C2(C#N)CCC2)cc(NS(=O)(=O)c2cc(Br)cc(Cl)c2O)c1O`, for which, in the data set listed under Homo sapiens, the inhibition entry was “Active”. Moreover, the result in data set [7] and in [8] was Active. Also, in data set [3], the apparent permeability (Papp) worked out at 14 ×10⁻⁶ cm/s. In addition, the Kd in data set [1] is 69 nM. Moreover, the Fu in [4] is < 0.0006%. The Activity entry in data set [10] and in [11] was “Dose-dependent effect” throughout. For the same molecule, in data set [6], the solubility is > 100 µM. Further, the ΔTm in data set [9] was 5.53 °C.

Regarding `O=C(O)c1cc(S(F)(F)(F)(F)F)cc(NS(=O)(=O)c2cc(Br)ccc2O)c1O`, the Kd in [1] was 47 nM. The inhibition result in [2] was “inactive”.

Values taken from ChEMBL document CHEMBL4414651, “Discovery and Optimization of Salicylic Acid-Derived Sulfonamide Inhibitors of the WD Repeat-Containing Protein 5-MYC Protein-Protein Interaction” (J Med Chem, 2019).
